Source: ChEMBL document CHEMBL1121799, “Beta-adrenoceptor stimulant properties of amidoalkylamino-substituted 1-aryl-2-ethanols and 1-(aryloxy)-2-propanols” (1981)

Columns and labels:
[1] = species: Canis familiaris; test: Intrinsic sympathomimetic activity (ISA), calculated as the percent of maximum change in hind limb perfusion pressure (HLPP); format: functional, Canis lupus familiaris, Hindlimb
How it was run: (§1)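 Same anesthetized, ventilated dog preparation with a pump-perfused left hind limb. An isoproterenol curve was run first. About 45 min later, once HR and HLPP had returned to control, cumulative iv doses of test compound in saline were given. ISA is the maximum HR or HLPP change produced by the compound, expressed as a percentage of the isoproterenol maximum.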

[2] = species: Canis familiaris; test: Intrinsic sympathomimetic activity (ISA, calculated as the percent of maximum change in heart rate (HR); format: functional, Canis lupus familiaris; how it was run: as §1
[3] = tested on: Canis familiaris; test: Effective dose required for the maximum heart rate in anesthetized dogs.; format: functional; conditions: Canis lupus familiaris
How it was run: (§2)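 Anesthetized dogs on pentobarbital (20 mg/kg iv, then 2 mg/kg iv every 30 min), ventilated with 40% O2 in air. Left hind limb pump-perfused from the abdominal aorta, heparin 500 IU/kg iv. HR from a lead II ECG-driven cardiotachometer. Arterial pCO2 held at 34-42 mmHg and pH 7.35-7.43. Cumulative iv doses in saline. ED50 taken from dose-response curves of peak HR or HLPP change.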

[4] = tested on: Canis familiaris; test: Effective dose required for the maximum hind limb perfusion pressure(HLPP) in anesthetized dogs.; format: functional; conditions: Canis lupus familiaris, Hindlimb; how it was run: as §2
[5] = species: Canis familiaris; test: Selectivity is expressed as the ratio of ED50 on hind limb perfusion pressure to the ED50 on heart rate; format: functional, Canis lupus familiaris
How it was run: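 Cardioselectivity is the ratio of ED50 for HLPP to ED50 for HR. Both come from cumulative iv dose-response curves in pentobarbital-anesthetized dogs with a pump-perfused hind limb and a cardiotachometer reading HR.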

Structure (SMILES) | ISA [1] | ISA [2] | ED50 [3] | ED50 [4] | Selectivity [5]
CC(C)C(=O)NCCNCC(O)c1cccc(O)c1.O=C(O)C(=O)O (centres undefined) | 75% | 75% | 0.038 µmol/kg | 0.132 µmol/kg | 3.5
CC(C)NCC(O)COc1ccc(O)c(CO)c1.O=C(O)C(=O)O (centres undefined) | 55% | 44% | 0.067 µmol/kg | 0.098 µmol/kg | 1.5
CC(C)NCC(O)c1cc(O)cc(O)c1 (centres undefined) [METAPROTERENOL] | 100% | 83% | 0.014 µmol/kg | 0.014 µmol/kg | 1
CC(C)NCC(O)COc1cc(O)cc(O)c1.O=C(O)C(=O)O (centres undefined) | 25% | 32% | 0.012 µmol/kg | 0.012 µmol/kg | 1
CC(C)NCC(O)c1cccc(O)c1 (centres undefined) [METATEROL] | 100% | 100% | 0.071 µmol/kg | 0.138 µmol/kg | 1.9
O=C(NCCNCC(O)COc1ccc(O)cc1)N1CCOCC1 (centres undefined) [XAMOTEROL] | 0% | 50% | 0.012 µmol/kg | > 3 µmol/kg | >250
COCCNC(=O)NCCNCC(O)COc1ccc(O)cc1.O=C(O)C(=O)O (centres undefined) | 58% | 74% | 0.021 µmol/kg | 0.052 µmol/kg | 2.5
CC(C)C(=O)NCCNCC(O)COc1cccc(O)c1.O=C(O)C(=O)O (centres undefined) | 33% | 25% | 0.209 µmol/kg | 0.26 µmol/kg | 1.2
CN(C)C(=O)NCCNCC(O)COc1ccc(O)cc1.O=C(O)C(=O)O (centres undefined) | 0% | 29% | 0.024 µmol/kg | > 1 µmol/kg | >40
O=C(NCCNCC(O)c1ccc(O)c(O)c1)Nc1ccccc1.O=C(O)C(=O)O (centres undefined) | 100% | 100% | 0.0009 µmol/kg | 0.0054 µmol/kg | 6
CC(C)NCC(O)COc1cccc(O)c1.O=C(O)C(=O)O (centres undefined) | 33% | 57% | 0.018 µmol/kg | 0.067 µmol/kg | 3.7
O=C(Cc1ccccc1)NCCNCC(O)COc1ccc(O)cc1.O=C(O)C(=O)O (centres undefined) | 40% | 40% | 0.027 µmol/kg | 0.09 µmol/kg | 3.3
CCN(CC)C(=O)NCCNCC(O)COc1ccc(O)cc1.O=C(O)C(=O)O (centres undefined) | 18% | 28% | 0.037 µmol/kg | 0.036 µmol/kg | 10
O=C(O)C(=O)O.O=S(=O)(NCCNCC(O)COc1ccc(O)cc1)c1ccccc1 (centres undefined) | 45% | 55% | 0.074 µmol/kg | 0.055 µmol/kg | 0.7
CC(C)NCC(O)c1ccc(O)cc1 (centres undefined) [DETERENOL] | 55% | 88% | 0.01 µmol/kg | 0.077 µmol/kg | 7.7
CC(C)C(=O)NCCNCC(O)COc1ccc(O)cc1.O=C(O)C(=O)O (centres undefined) | 40% | 30% | 0.02 µmol/kg | 0.078 µmol/kg | 3.9
O=C(O)C(=O)O.O=S(=O)(NCCNCC(O)COc1ccc(O)cc1)Nc1ccccc1 (centres undefined) | 79% | 92% | 0.018 µmol/kg | 0.052 µmol/kg | 2.9
O=C(NCCNCC(O)c1cccc(O)c1)Nc1ccccc1.O=C(O)C(=O)O (centres undefined) | 55% | 42% | 0.143 µmol/kg | 0.286 µmol/kg | 2
O=C(NCCNCC(O)COc1cccc(O)c1)Nc1ccccc1.O=C(O)C(=O)O (centres undefined) | 0% | 21% | 0.009 µmol/kg | > 1.5 µmol/kg | >170
CC(C)NCC(O)COc1ccc(O)c(O)c1.O=C(O)C(=O)O (centres undefined) | 100% | 100% | 0.0012 µmol/kg | 0.0012 µmol/kg | 1
O=C(NCCNCC(O)COc1ccc(O)cc1)Nc1ccccc1.O=C(O)C(=O)O (centres undefined) | 45% | 52% | 0.058 µmol/kg | 0.165 µmol/kg | 2.8
CN(C)S(=O)(=O)NCCNCC(O)COc1ccc(O)cc1.O=C(O)C(=O)O (centres undefined) | 80% | 80% | 0.069 µmol/kg | 0.175 µmol/kg | 2.5
CC(C)NC(=O)NCCNCC(O)COc1ccc(O)cc1.O=C(O)C(=O)O (centres undefined) | 26% | 60% | 0.235 µmol/kg | 0.193 µmol/kg | 0.8

Structure (SMILES) | ISA [1] | ISA [2] | ED50 [3] | ED50 [4] | Selectivity [5]
CC(C)NCC(O)c1ccc(O)c(CO)c1 (centres undefined) | 100% | 100% | 0.222 µmol/kg | 0.009 µmol/kg | 0.04
CC(C)C(=O)NCCNCC(O)c1cc(O)cc(O)c1.O=C(O)C(=O)O (centres undefined) | 100% | 89% | 0.035 µmol/kg | 0.105 µmol/kg | 3
O=C(NCCNCC(O)COc1cc(O)cc(O)c1)Nc1ccccc1.O=C(O)C(=O)O (centres undefined) | 0% | 28% | 0.041 µmol/kg | > 5.5 µmol/kg | >135
O=C(NCCNCC(O)COc1ccc(O)c(O)c1)Nc1ccccc1.O=C(O)C(=O)O (centres undefined) | 100% | 80% | 0.0041 µmol/kg | 0.1 µmol/kg | 24.4
O=C(NCCO)NCCNCC(O)COc1ccc(O)cc1.O=C(O)C(=O)O (centres undefined) | 49% | 69% | 0.077 µmol/kg | 0.236 µmol/kg | 3.1
CC(C)C(=O)NCCNCC(O)c1ccc(O)c(O)c1.O=C(O)C(=O)O (centres undefined) | 100% | 84% | 0.0025 µmol/kg | 0.006 µmol/kg | 2.4
Cl.O=C(NCCNCC(O)COc1ccc(O)cc1)NCc1ccccc1 (centres undefined) | 70% | 80% | 0.019 µmol/kg | 0.081 µmol/kg | 4.3
COCCN(C)C(=O)NCCNCC(O)COc1ccc(O)cc1.O=C(O)C(=O)O (centres undefined) | 0% | 27% | 0.012 µmol/kg | > 3 µmol/kg | >250
CC(C)C(=O)NCCNCC(O)COc1ccc(O)c(O)c1.O=C(O)C(=O)O (centres undefined) | 100% | 100% | 0.0016 µmol/kg | 0.0016 µmol/kg | 1
CC(C)C(=O)NCCNCC(O)COc1ccc(O)c(CO)c1.O=C(O)C(=O)O (centres undefined) | 30% | 26% | 0.043 µmol/kg | 0.27 µmol/kg | 6.3
O=C(NCCNCC(O)COc1ccc(O)c(CO)c1)Nc1ccccc1.O=C(O)C(=O)O (centres undefined) | 32% | 42% | 0.045 µmol/kg | 0.112 µmol/kg | 2.5
O=C(NCCNCC(O)c1cc(O)cc(O)c1)Nc1ccccc1.O=C(O)C(=O)O (centres undefined) | 100% | 80% | 0.755 µmol/kg | 0.755 µmol/kg | 1
NC(=O)NCCNCC(O)COc1ccc(O)cc1 (centres undefined) | 50% | 92% | 0.078 µmol/kg | 0.134 µmol/kg | 1.7
CC(C)C(=O)NCCNCC(O)c1ccc(O)cc1.O=C(O)C(=O)O (centres undefined) | 82% | 90% | 0.056 µmol/kg | 0.071 µmol/kg | 1.3
CC(C)C(=O)NCCNCC(O)c1ccc(O)c(CO)c1.O=C(O)C(=O)O (centres undefined) | 100% | 85% | 0.077 µmol/kg | 0.152 µmol/kg | 2
CC(C)C(=O)NCCNCC(O)COc1cc(O)cc(O)c1.O=C(O)C(=O)O (centres undefined) | 18% | 19% | 0.019 µmol/kg | 0.016 µmol/kg | 0.8
O=C(NCCNCC(O)c1ccc(O)cc1)Nc1ccccc1.O=C(O)C(=O)O (centres undefined) | 70% | 71% | 0.098 µmol/kg | 0.228 µmol/kg | 2.3
CN(CCO)C(=O)NCCNCC(O)COc1ccc(O)cc1.Cl (centres undefined) | 48% | 43% | 0.037 µmol/kg | 1.17 µmol/kg | 33
O=C(NCCNCC(O)c1ccc(O)c(CO)c1)Nc1ccccc1.O=C(O)C(=O)O (centres undefined) | 88% | 76% | 0.038 µmol/kg | 0.304 µmol/kg | 8
Cl.O=C(NCCNCC(O)COc1ccc(O)cc1)N(CCO)CCO (centres undefined) | 42% | 41% | 0.145 µmol/kg | 2.33 µmol/kg | 16
CC(C)NC[C@H](O)COc1ccc(O)cc1 [PRENALTEROL] | 31% | 56% | 0.031 µmol/kg | 0.006 µmol/kg | –
CC(C)NCC(O)c1ccc(O)c(O)c1 (centres undefined) [ISOPROTERENOL] | 100% | 100% | 0.0014 µmol/kg | 0.0008 µmol/kg | 0.5
